Common to all, as to assay type: functional
The subject of one assay is NCI-H460. Description: Cytotoxicity against human NCI-H460 cells after 48 hrs. Conditions: NCI-H460, 48 h. An outline of the steps: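 Adherent cells kept in RPMI-1640 with 5% heat-inactivated FBS, 2 mM glutamine and 50 µg/mL gentamycin at 37 °C, 5% CO2. Plated at 7.5 × 10⁴ cells/mL, attached overnight, then given five concentrations (maximum 150 µM; DMSO stocks diluted in medium) for 48 h. Fixed in situ, SRB-stained, absorbance at 492 nm. GI50 (50% inhibition of net growth) taken from dose–response curves.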

For another assay, the system named is MCF7. In words: Cytotoxicity against human MCF7 cells after 48 hrs. The conditions noted are these: MCF7, 48 h. A digest of the protocol:
(§1)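 Adherent cells kept in RPMI-1640 with 5% heat-inactivated FBS, 2 mM glutamine and 50 µg/mL gentamycin at 37 °C, 5% CO2. Plated at 1.5 × 10⁵ cells/mL, attached overnight, then given five concentrations (maximum 150 µM; DMSO stocks diluted in medium) for 48 h. Fixed in situ, SRB-stained, absorbance at 492 nm. GI50 (50% inhibition of net growth) taken from dose–response curves.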

A further assay concerns SF-268. In words: Cytotoxicity against human SF268 cells after 48 hrs. The conditions noted are these: SF-268, 48 h. An outline of the steps:
as §1

`CN(C)/N=C/c1ccc(C2=CC(=O)C=CC2=O)o1`: the GI50 worked out at 148 µM with NCI-H460, 33.5 µM in the assay with MCF7 and 100 µM in the assay on SF-268.

For `CN(C)/N=C/c1ccc(C2=C(Cl)C(=O)c3ccccc3C2=O)o1`, the GI50 in the assay on NCI-H460 is 10.9 µM; in the assay on MCF7, 8.1 µM; in the assay on SF-268 it was 9.3 µM.

`CN(C)/N=C/c1ccc(-c2c(O)ccc(O)c2C=O)o1`: the GI50 was determined as 93 µM in the assay on NCI-H460, 29.4 µM with MCF7 and 38.3 µM in the assay on SF-268.

Take `O=Cc1c(O)ccc(O)c1Cl`: the GI50 with NCI-H460 was found to be 122 µM; in the assay on MCF7, 15.6 µM; in the assay on SF-268, 18.8 µM.

Consider `O=Cc1ccc(-c2c(O)ccc(O)c2C=O)o1`, for which the GI50 in the assay on NCI-H460 was found to be 80.2 µM; with MCF7, 20.3 µM; with SF-268, 35.8 µM.

As for `CN(C)/N=C/c1ccc(C2=CC(=O)c3ccccc3C2=O)o1`, the GI50 in the assay on NCI-H460 came to 6.8 µM; in the assay with MCF7, 7.7 µM; in the assay on SF-268 it was 6.5 µM.

`CCCCSc1c(O)ccc(O)c1C(C)=O`: the GI50 in the assay with NCI-H460 worked out at 63.3 µM; in the assay on MCF7 it was 29.2 µM; in the assay on SF-268, 27.5 µM.

As to `COC1=CC(=O)C(c2ccc(/C=N/N(C)C)o2)=CC1=O`, the GI50 with NCI-H460 worked out at 27.2 µM; in the assay on MCF7 it was 8.2 µM; in the assay with SF-268, 9.1 µM.

In the case of `COc1cccc2c1C(=O)c1c(O)c3c(c(O)c1C2=O)C[C@@](O)(C(=O)CO)C[C@@H]3O[C@H]1C[C@H](N)[C@H](O)[C@H](C)O1` [DOXORUBICIN], the figures for the GI50 in the assay on NCI-H460, in the assay on MCF7 and with SF-268 were 0.094 µM, 0.0428 µM and 0.093 µM, respectively.

A word on the GI50: it is the concentration at which growth is held to half of that of the control. Read a high GI50 as less potent growth inhibition.

Source of the values: ChEMBL document CHEMBL1143911, “Studies on quinones. Part 42: Synthesis of furylquinone and hydroquinones with antiproliferative activity against human tumor cell lines” (2008).
